Our source for the IC50 and Ki values is ChEMBL document CHEMBL1134623, “Design and synthesis of a series of (2R)-N(4)-hydroxy-2-(3-hydroxybenzyl)-N(1)- [(1S,2R)-2-hydroxy-2,3-dihydro-1H-inden-1-yl]butanediamide derivatives as potent, selective, and orally bioavailable aggrecanase inhibitors” (J Med Chem, 2001).

For orientation: IC50 means the concentration needed to halve the response being measured. Low values mean inhibition by little substance, high ones a need for much substance. Usually Ki stands for a dissociation constant, usually derived from enzyme kinetics or from competition with a known ligand. The low end stands for tighter binding, the high end for weaker binding.

Where only a bound is given, the exact number is not on record here.

Sequence of Matrix metalloproteinase-9 (P14780 whole entry): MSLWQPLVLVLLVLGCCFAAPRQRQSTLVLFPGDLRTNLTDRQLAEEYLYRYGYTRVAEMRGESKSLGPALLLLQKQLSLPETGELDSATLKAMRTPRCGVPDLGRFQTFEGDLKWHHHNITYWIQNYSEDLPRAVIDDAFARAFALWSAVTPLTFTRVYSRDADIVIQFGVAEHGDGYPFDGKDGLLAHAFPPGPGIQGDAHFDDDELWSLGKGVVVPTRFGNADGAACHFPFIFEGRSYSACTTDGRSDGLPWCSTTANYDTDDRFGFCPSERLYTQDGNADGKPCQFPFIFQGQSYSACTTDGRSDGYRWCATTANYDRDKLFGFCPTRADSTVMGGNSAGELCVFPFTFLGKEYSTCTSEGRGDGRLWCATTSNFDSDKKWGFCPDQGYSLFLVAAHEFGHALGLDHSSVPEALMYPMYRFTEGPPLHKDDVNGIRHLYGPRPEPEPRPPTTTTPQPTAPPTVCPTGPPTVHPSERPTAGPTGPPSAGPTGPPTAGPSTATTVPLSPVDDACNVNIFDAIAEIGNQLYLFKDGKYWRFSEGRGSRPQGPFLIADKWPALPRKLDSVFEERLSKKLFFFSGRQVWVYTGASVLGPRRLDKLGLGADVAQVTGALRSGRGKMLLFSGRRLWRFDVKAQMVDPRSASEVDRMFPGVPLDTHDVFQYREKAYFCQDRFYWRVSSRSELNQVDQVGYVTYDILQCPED

Target in the first assay: not listed separately
In words: Inhibition of aggrecanase. Further details: species or system Homo sapiens. The method in brief: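 Enzyme was a partially purified preparation from IL-1-stimulated bovine nasal cartilage. No amino acid sequence was available for it when screening began.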
`CC(C)C[C@H](CC(=O)NO)C(=O)N[C@@H]1c2ccccc2C[C@@H]1O` yielded an IC50 of 13300 nM.
The same measure, in the same setting: under `O=C(C[C@@H](Cc1ccc(O)cc1)C(=O)N[C@@H]1CCc2ccccc21)NO` stands 1310 nM; under `CNC(=O)[C@H](Cc1ccc(OC)cc1)NC(=O)[C@@H](CC(=O)NO)CC(C)C`, 368 nM; under `CNC(=O)[C@H](Cc1ccc(OC)cc1)NC(=O)[C@@H](CC(=O)NO)Cc1ccc(O)cc1`, 332 nM.
`CC(C)C[C@H](CC(=O)NO)C(=O)N[C@H]1c2ccccc2C[C@H]1O` came in with an IC50 of 1700 nM.
Same read-out and setting: to `O=C(C[C@@H](Cc1ccc2c(c1)OCO2)C(=O)N[C@H]1c2ccccc2C[C@H]1O)NO` belongs 790 nM.
`COc1cccc(C[C@H](CC(=O)NO)C(=O)N[C@H]2c3ccccc3C[C@H]2O)c1` yielded an IC50 of 3140 nM.
The same measure, in the same setting: to `O=C(C[C@@H](Cc1cccc(O)c1)C(=O)N[C@H]1c2ccccc2C[C@H]1O)NO` belongs 64 nM.
On to `COc1ccc(C[C@H](CC(=O)NO)C(=O)N[C@H]2c3ccccc3C[C@H]2O)cc1`, for which the 50% inhibitory concentration (IC50) was found to be 16.4 nM.
Same read-out and setting: under `O=C(C[C@@H](Cc1ccc(O)cc1)C(=O)N[C@H]1c2ccccc2C[C@H]1O)NO` stands 182 nM; under `O=C(NO)[C@@H](NCC1CC1)[C@@H](Cc1cccc(O)c1)C(=O)N[C@H]1c2ccccc2C[C@H]1O`, 12 nM.

The next assay has as its target Matrix metalloproteinase-9 (Homo sapiens, UniProt P14780). In words: Inhibition of human matrix metalloprotease-9.
For `CC(C)C[C@H](CC(=O)NO)C(=O)N[C@@H]1c2ccccc2C[C@@H]1O`, the Ki is 4.2 µM.
`O=C(C[C@@H](Cc1ccc(O)cc1)C(=O)N[C@@H]1CCc2ccccc21)NO` showed an inhibition constant Ki of 21.2 µM.
Same read-out and setting: to `CNC(=O)[C@H](Cc1ccc(OC)cc1)NC(=O)[C@@H](CC(=O)NO)CC(C)C` belongs under 0.001 µM.
On the same count and under the same terms, under `CNC(=O)[C@H](Cc1ccc(OC)cc1)NC(=O)[C@@H](CC(=O)NO)Cc1ccc(O)cc1` stands 0.0032 µM; under `CC(C)C[C@H](CC(=O)NO)C(=O)N[C@H]1c2ccccc2C[C@H]1O`, 0.162 µM.
On the same count and under the same terms, to `O=C(C[C@@H](Cc1ccc2c(c1)OCO2)C(=O)N[C@H]1c2ccccc2C[C@H]1O)NO` belongs 22 µM.
Regarding `COc1cccc(C[C@H](CC(=O)NO)C(=O)N[C@H]2c3ccccc3C[C@H]2O)c1`, affinity was put at a Ki of 15.5 µM.
Same read-out and setting: to `O=C(C[C@@H](Cc1cccc(O)c1)C(=O)N[C@H]1c2ccccc2C[C@H]1O)NO` belongs 3.32 µM; to `COc1ccc(C[C@H](CC(=O)NO)C(=O)N[C@H]2c3ccccc3C[C@H]2O)cc1`, 0.203 µM; to `O=C(C[C@@H](Cc1ccc(O)cc1)C(=O)N[C@H]1c2ccccc2C[C@H]1O)NO`, 0.166 µM.
The same measure, in the same setting: under `O=C(NO)[C@@H](NCC1CC1)[C@@H](Cc1cccc(O)c1)C(=O)N[C@H]1c2ccccc2C[C@H]1O` stands 4.47 µM.

The next assay has as its target T1, Interstitial collagenase (Homo sapiens, UniProt P03956).
T1 sequence (P03956 whole entry): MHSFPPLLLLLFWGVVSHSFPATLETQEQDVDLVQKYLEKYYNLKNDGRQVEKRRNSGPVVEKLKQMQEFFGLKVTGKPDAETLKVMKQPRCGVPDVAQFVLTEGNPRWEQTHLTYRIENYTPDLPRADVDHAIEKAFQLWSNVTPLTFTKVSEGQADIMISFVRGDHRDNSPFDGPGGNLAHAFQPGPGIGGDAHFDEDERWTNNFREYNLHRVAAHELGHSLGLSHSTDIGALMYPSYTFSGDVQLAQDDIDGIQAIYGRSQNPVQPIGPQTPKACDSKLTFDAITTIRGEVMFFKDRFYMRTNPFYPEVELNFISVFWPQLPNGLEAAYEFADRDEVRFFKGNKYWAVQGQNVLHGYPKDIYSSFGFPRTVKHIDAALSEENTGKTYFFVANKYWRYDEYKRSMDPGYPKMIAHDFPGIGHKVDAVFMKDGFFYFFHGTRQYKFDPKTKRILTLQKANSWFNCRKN
In words: Inhibition of matrix metalloprotease-1.
`CC(C)C[C@H](CC(=O)NO)C(=O)N[C@@H]1c2ccccc2C[C@@H]1O` displayed a Ki of 1.09 µM.
`O=C(C[C@@H](Cc1ccc(O)cc1)C(=O)N[C@@H]1CCc2ccccc21)NO` registered a Ki of 75 µM.
With `CNC(=O)[C@H](Cc1ccc(OC)cc1)NC(=O)[C@@H](CC(=O)NO)Cc1ccc(O)cc1`, the affinity corresponds to a Ki of 0.0107 µM.
In turn, `CC(C)C[C@H](CC(=O)NO)C(=O)N[C@H]1c2ccccc2C[C@H]1O` returned a Ki of 0.082 µM.
Same read-out and setting: to `O=C(C[C@@H](Cc1ccc2c(c1)OCO2)C(=O)N[C@H]1c2ccccc2C[C@H]1O)NO` belongs 50 µM; to `COc1cccc(C[C@H](CC(=O)NO)C(=O)N[C@H]2c3ccccc3C[C@H]2O)c1`, 95.5 µM.
As to `O=C(C[C@@H](Cc1cccc(O)c1)C(=O)N[C@H]1c2ccccc2C[C@H]1O)NO`, the affinity corresponds to a Ki of 31 µM.
On the same count and under the same terms, to `COc1ccc(C[C@H](CC(=O)NO)C(=O)N[C@H]2c3ccccc3C[C@H]2O)cc1` belongs 1.16 µM; to `O=C(C[C@@H](Cc1ccc(O)cc1)C(=O)N[C@H]1c2ccccc2C[C@H]1O)NO`, 0.946 µM.
The compound `O=C(NO)[C@@H](NCC1CC1)[C@@H](Cc1cccc(O)c1)C(=O)N[C@H]1c2ccccc2C[C@H]1O` came in with a Ki of 33.2 µM.

A further assay deals with 72 kDa type IV collagenase (Homo sapiens, UniProt P08253). In words: Inhibition of matrix metalloprotease-2.
Sequence of 72 kDa type IV collagenase (P08253 whole entry): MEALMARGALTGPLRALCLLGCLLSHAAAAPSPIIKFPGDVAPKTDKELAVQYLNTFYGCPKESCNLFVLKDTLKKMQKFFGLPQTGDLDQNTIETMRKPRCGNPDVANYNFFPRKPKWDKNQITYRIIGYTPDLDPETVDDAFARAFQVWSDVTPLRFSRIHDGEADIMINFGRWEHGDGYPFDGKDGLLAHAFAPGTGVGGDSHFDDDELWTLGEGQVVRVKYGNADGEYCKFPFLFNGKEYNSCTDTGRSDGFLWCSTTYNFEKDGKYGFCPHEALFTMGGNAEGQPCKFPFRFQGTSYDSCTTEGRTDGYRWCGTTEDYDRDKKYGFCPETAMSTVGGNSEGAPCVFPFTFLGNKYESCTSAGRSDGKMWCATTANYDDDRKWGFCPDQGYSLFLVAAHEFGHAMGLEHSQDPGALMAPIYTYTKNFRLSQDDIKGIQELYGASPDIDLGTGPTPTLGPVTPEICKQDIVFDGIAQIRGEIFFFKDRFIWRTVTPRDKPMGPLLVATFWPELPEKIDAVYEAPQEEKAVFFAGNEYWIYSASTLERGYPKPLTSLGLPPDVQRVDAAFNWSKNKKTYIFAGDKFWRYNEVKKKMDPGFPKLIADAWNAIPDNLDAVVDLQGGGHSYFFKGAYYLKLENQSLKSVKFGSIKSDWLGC
The compound `CC(C)C[C@H](CC(=O)NO)C(=O)N[C@@H]1c2ccccc2C[C@@H]1O` registered a Ki of 1530 nM.
The compound `O=C(C[C@@H](Cc1ccc(O)cc1)C(=O)N[C@@H]1CCc2ccccc21)NO` displayed a Ki of 31600 nM.
Compound `CNC(=O)[C@H](Cc1ccc(OC)cc1)NC(=O)[C@@H](CC(=O)NO)Cc1ccc(O)cc1` registered a Ki of 4.3 nM.
`CC(C)C[C@H](CC(=O)NO)C(=O)N[C@H]1c2ccccc2C[C@H]1O` gave a Ki of 73 nM.
`O=C(C[C@@H](Cc1ccc2c(c1)OCO2)C(=O)N[C@H]1c2ccccc2C[C@H]1O)NO` showed a Ki of 35000 nM.
The same measure, in the same setting: to `COc1cccc(C[C@H](CC(=O)NO)C(=O)N[C@H]2c3ccccc3C[C@H]2O)c1` belongs 6600 nM; to `O=C(C[C@@H](Cc1cccc(O)c1)C(=O)N[C@H]1c2ccccc2C[C@H]1O)NO`, 1510 nM; to `COc1ccc(C[C@H](CC(=O)NO)C(=O)N[C@H]2c3ccccc3C[C@H]2O)cc1`, 52 nM.
Still for that read-out and setting: under `O=C(C[C@@H](Cc1ccc(O)cc1)C(=O)N[C@H]1c2ccccc2C[C@H]1O)NO` stands 408 nM; under `O=C(NO)[C@@H](NCC1CC1)[C@@H](Cc1cccc(O)c1)C(=O)N[C@H]1c2ccccc2C[C@H]1O`, 6300 nM.

In another assay the target is Neutrophil collagenase (Homo sapiens, UniProt P22894). In words: Inhibition of matrix metalloprotease-8.
Sequence of Neutrophil collagenase (P22894 whole entry): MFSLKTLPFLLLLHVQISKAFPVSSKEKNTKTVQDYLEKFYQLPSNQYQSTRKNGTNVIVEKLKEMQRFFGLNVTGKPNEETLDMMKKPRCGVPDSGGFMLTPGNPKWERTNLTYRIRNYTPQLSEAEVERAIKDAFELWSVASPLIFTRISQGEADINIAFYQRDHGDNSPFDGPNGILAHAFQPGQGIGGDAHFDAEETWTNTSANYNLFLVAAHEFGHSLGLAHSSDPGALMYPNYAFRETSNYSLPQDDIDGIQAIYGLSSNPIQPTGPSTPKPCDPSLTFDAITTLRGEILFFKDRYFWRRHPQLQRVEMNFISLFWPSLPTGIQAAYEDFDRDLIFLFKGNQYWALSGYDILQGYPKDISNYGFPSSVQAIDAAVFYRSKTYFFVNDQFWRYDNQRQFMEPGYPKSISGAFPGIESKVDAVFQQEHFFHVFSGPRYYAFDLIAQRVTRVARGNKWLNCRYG
The compound `CC(C)C[C@H](CC(=O)NO)C(=O)N[C@@H]1c2ccccc2C[C@@H]1O` came in with a Ki of 303 nM.
Same read-out and setting: under `O=C(C[C@@H](Cc1ccc(O)cc1)C(=O)N[C@@H]1CCc2ccccc21)NO` stands 15300 nM; under `CNC(=O)[C@H](Cc1ccc(OC)cc1)NC(=O)[C@@H](CC(=O)NO)CC(C)C`, 0.7 nM.
As to `CNC(=O)[C@H](Cc1ccc(OC)cc1)NC(=O)[C@@H](CC(=O)NO)Cc1ccc(O)cc1`, the inhibition constant (Ki) is 0.45 nM.
On to `CC(C)C[C@H](CC(=O)NO)C(=O)N[C@H]1c2ccccc2C[C@H]1O`, for which the Ki was found to be 37 nM.
Turning to `O=C(C[C@@H](Cc1ccc2c(c1)OCO2)C(=O)N[C@H]1c2ccccc2C[C@H]1O)NO`, the inhibition constant (Ki) was found to be 40000 nM.
For the compound `COc1cccc(C[C@H](CC(=O)NO)C(=O)N[C@H]2c3ccccc3C[C@H]2O)c1`, the affinity corresponds to a Ki of 1190 nM.
`O=C(C[C@@H](Cc1cccc(O)c1)C(=O)N[C@H]1c2ccccc2C[C@H]1O)NO` had an inhibition constant Ki of 8600 nM.
Regarding `COc1ccc(C[C@H](CC(=O)NO)C(=O)N[C@H]2c3ccccc3C[C@H]2O)cc1`, the Ki is 9.2 nM.
Still for that read-out and setting: under `O=C(C[C@@H](Cc1ccc(O)cc1)C(=O)N[C@H]1c2ccccc2C[C@H]1O)NO` stands 70 nM.
On the same count and under the same terms, under `O=C(NO)[C@@H](NCC1CC1)[C@@H](Cc1cccc(O)c1)C(=O)N[C@H]1c2ccccc2C[C@H]1O` stands 171 nM.
